From publication PMC3553987 (Nucleic Acids Research, 2012)

How the values were obtained:
P-STAT1 = molecular target: T1, P-STAT1 (Homo sapiens, UniProt P42224); assay: TIRF-PBM: inhibition of P-STAT1 equilibrium binding to DNA array; settings: 20 µM compound, 50 nM P-STAT1
T1 sequence (P42224 1-750): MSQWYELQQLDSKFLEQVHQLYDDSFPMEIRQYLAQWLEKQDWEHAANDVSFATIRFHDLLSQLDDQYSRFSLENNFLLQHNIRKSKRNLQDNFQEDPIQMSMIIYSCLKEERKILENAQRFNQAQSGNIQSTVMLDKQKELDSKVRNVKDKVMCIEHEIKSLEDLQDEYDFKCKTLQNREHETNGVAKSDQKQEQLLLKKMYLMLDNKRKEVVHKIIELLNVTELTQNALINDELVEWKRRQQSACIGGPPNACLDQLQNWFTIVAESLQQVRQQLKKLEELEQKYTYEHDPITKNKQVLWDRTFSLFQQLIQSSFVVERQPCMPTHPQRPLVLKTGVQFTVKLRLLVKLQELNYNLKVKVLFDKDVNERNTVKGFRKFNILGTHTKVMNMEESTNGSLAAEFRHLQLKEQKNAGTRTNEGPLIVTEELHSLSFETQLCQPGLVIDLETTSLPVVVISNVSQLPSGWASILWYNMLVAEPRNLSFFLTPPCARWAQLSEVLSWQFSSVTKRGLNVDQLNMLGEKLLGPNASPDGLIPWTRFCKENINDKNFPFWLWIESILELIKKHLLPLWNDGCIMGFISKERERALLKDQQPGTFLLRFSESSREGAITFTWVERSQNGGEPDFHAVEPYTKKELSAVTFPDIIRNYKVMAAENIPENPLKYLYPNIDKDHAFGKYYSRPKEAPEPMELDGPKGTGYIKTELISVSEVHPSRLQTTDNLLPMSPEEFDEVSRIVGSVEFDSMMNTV
Procedure, shortened: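 Phosphorylated STAT1 (50 nM), amine-labelled with DyLight dyes, with test compound (20 μM final, from 5 mM DMSO stock). Flowed >30 min at 25°C over dsDNA hydrogel microarray; TIRF read, 20 s exposures. Intensities from 5–10 replicate spots, binned as GAS palindrome with 3-nt spacer, half-GAS, or absent/misspaced GAS.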

STAT3 = settings: STAT3, at this concentration (20 µM), in cells and in vivo; cited from earlier work
Myc/Max [1] = settings: read-out: reported IC50; obtained with a cognate-binding site; cited from earlier work
Myc/Max [2] = molecular target: Myc/Max (Homo sapiens, UniProt P01106); assay: TIRF-PBM: inhibition of Myc/Max equilibrium binding to DNA array; settings: 50 μM Mycro3, 10 nM Myc/Max
Procedure, shortened: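 DyLight-labelled Myc/Max (His-tagged c-Myc and Max expressed separately in E. coli, then denatured and renatured together) with test compound (5 mM DMSO stock, 50 μM final). Equilibrium intensity from 5–10 replicate spots; E-box consensus vs mutated/absent bins compared by two-tailed t-test with Welch's correction.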

Chain of Myc/Max (Homo sapiens, UniProt P01106) (P01106 whole entry): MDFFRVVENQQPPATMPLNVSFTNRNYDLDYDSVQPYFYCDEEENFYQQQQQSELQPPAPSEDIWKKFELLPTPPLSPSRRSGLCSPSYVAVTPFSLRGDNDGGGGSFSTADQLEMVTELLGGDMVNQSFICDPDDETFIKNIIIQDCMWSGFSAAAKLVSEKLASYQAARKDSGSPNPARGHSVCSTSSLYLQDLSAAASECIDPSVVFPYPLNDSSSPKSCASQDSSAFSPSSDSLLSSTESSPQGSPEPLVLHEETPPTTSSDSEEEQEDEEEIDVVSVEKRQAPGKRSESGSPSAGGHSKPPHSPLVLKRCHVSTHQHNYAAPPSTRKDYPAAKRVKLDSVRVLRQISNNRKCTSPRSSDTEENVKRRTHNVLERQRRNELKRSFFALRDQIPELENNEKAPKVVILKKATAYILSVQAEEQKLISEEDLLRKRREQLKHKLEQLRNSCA

adjusted binding intensity at 'Half Sites' (P-STAT1) [%] | adjusted binding intensity at 'Poor Affinity' sites (P-STAT1) [%] | average adjusted binding intensity at 'High Affinity' sites, % of the no-inhibitor control (P-STAT1) [%] | fold reduction in binding at 'High Affinity' sites (P-STAT1) [fold] | Myc/Max binding intensity at 'high affinity' sites, % signal (Myc/Max [2]) [%] | Myc/Max binding signal at weaker affinity sites (Myc/Max [2]) [%] | SMILES | DNA binding, % of normal activity (STAT3) [%] | IC50 (Myc/Max [1]) [µM]
59.4 ± 15.5 | 42.4 ± 13.1 | 12.6 ± 4.9 | ~8 |  |  | CC(=O)c1cccc2c1C(=O)c1cccc(O)c1C2=O [LLL3] | ~40 | 
 |  |  |  | 68.5 ± 10.6 | 66.2 ± 23.7 | CCOC(=O)c1cnn(-c2ccccc2)c1NC(=O)c1cc2nc(-c3ccco3)cc(C(F)(F)Cl)n2n1 [Mycro3] |  | 40 ± 13
